Measured values from ChEMBL document CHEMBL4145462, “Nitrogen-containing ecdysteroid derivatives vs. multi-drug resistance in cancer: Preparation and antitumor activity of oximes, oxime ethers and a lactam” (Eur J Med Chem, 2018).

Tests used:
[1] = Synergistic cytotoxicity against mouse L5178 cells assessed as combination index at ED75 using 300:1 test compound to doxorubicin ratio after 48 hrs by MTT-based checkerboard microplate method; assay type: functional
Procedure, shortened: (§1)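 Checkerboard microplate combinations of compound with doxorubicin at constant molar ratios. 5 × 10^4 cells/well in McCoy's 5A, 48 h at 37°C, 5% CO2. MTT added to 0.5 mg/mL final for 4 h, SDS/HCl overnight, OD read at 540 and 630 nm. Combination indices derived per ratio for 50%, 75% and 90% growth inhibition by median-effect analysis.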

[2] = Synergistic cytotoxicity against mouse L5178 cells assessed as combination index at ED50 using 75:1 test compound to doxorubicin ratio after 48 hrs by MTT-based checkerboard microplate method; assay type: functional; procedure, shortened: as §1
[3] = Synergistic cytotoxicity against mouse L5178 cells expressing human ABCB1 assessed as combination index at ED90 using 15:1 test compound to doxorubicin ratio after 48 hrs by MTT-based checkerboard microplate method; assay type: functional; procedure, shortened: as §1
[4] = Synergistic cytotoxicity against mouse L5178 cells assessed as combination index at ED75 using 37.5:1 test compound to doxorubicin ratio after 48 hrs by MTT-based checkerboard microplate method; assay type: functional; procedure, shortened: as §1
HeLa = experiment: Antiproliferative activity against human HeLa cells after 72 hrs by MTT assay; assay type: functional, cell-based
Procedure, shortened: (§2)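 Cells grown in MEM with 10% FCS, 1% non-essential amino acids and 1% penicillin-streptomycin. Seeded at 5000 cells/well, exposed to 0.1–30.0 µM compound for 72 h. MTT (5 mg/ml solution) was then added for 4 h, formazan dissolved in DMSO, and absorbance read at 545 nm. Cisplatin served as positive control. IC50 came from sigmoidal dose–response fits (log inhibitor vs normalized response, variable slope).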

ABCB1 (P-glycoprotein) [5] = target: T1, ABCB1 (P-glycoprotein) (Homo sapiens, UniProt P08183); experiment: Inhibition of human ABCB1 expressed in mouse L5178 cells assessed as increase in rhodamine-123 accumulation at 2 uM after 10 mins by flow cytometric analysis relative to control; assay type: cell-based; conditions: mouse L5178 cells expressing human ABCB1, probe rhodamine-123
T1 sequence (P08183 whole entry): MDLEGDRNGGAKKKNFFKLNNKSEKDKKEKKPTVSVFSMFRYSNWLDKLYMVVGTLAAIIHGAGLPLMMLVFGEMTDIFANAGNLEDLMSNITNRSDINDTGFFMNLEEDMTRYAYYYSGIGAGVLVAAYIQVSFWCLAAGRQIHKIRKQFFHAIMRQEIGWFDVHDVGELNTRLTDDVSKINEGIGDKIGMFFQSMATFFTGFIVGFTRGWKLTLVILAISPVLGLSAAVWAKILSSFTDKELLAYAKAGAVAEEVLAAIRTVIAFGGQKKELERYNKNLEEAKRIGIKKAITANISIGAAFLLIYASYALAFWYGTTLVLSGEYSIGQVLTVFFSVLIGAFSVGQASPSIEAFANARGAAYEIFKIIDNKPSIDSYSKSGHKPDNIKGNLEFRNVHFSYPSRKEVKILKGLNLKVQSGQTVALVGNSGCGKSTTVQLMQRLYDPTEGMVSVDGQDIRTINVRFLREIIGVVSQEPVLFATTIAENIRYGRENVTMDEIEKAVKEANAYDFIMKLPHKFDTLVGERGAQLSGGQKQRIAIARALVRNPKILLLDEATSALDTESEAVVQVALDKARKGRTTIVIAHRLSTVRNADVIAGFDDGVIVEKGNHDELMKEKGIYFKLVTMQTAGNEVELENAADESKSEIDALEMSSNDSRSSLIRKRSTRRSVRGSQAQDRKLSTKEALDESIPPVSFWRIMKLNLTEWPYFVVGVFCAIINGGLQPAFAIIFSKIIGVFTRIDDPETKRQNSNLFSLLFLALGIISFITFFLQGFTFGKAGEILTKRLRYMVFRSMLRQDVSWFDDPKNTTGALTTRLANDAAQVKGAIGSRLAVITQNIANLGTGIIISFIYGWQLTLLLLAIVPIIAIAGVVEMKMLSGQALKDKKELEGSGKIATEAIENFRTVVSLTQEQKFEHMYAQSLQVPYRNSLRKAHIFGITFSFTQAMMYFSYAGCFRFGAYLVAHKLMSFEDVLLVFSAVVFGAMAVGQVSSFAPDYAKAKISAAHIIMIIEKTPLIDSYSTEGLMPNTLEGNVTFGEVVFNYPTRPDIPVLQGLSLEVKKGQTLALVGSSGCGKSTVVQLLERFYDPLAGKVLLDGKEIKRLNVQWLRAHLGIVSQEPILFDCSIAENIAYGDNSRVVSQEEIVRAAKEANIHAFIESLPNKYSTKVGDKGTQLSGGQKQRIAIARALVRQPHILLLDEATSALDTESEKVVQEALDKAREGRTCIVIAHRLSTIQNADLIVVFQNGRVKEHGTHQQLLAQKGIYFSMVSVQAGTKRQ
Procedure, shortened: (§3)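 Cells at 2 × 10^6/mL were preincubated 10 min with compound. Rhodamine 123 then added to 5.2 µM final, 20 min at 37 °C. Cells washed twice in PBS, resuspended and read by flow cytometry. Percent inhibition was scaled between MDR-cell accumulation (0%) and parental L5178 accumulation (100%). Controls: 100 nM tariquidar (positive) and 2% DMSO (negative).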

[6] = Synergistic cytotoxicity against mouse L5178 cells expressing human ABCB1 assessed as combination index at ED90 using 60:1 test compound to doxorubicin ratio after 48 hrs by MTT-based checkerboard microplate method; assay type: functional; procedure, shortened: as §1
[7] = Synergistic cytotoxicity against mouse L5178 cells expressing human ABCB1 assessed as combination index at ED90 using 7.5:1 test compound to doxorubicin ratio after 48 hrs by MTT-based checkerboard microplate method; assay type: functional; procedure, shortened: as §1
[8] = Synergistic cytotoxicity against mouse L5178 cells expressing human ABCB1 assessed as combination index at ED50 using 60:1 test compound to doxorubicin ratio after 48 hrs by MTT-based checkerboard microplate method; assay type: functional; procedure, shortened: as §1
SiHa = experiment: Antiproliferative activity against human SiHa cells after 72 hrs by MTT assay; assay type: functional, cell-based; procedure, shortened: as §2
[9] = Synergistic cytotoxicity against mouse L5178 cells assessed as combination index at ED50 using 150:1 test compound to doxorubicin ratio after 48 hrs by MTT-based checkerboard microplate method; assay type: functional; procedure, shortened: as §1
[10] = Synergistic cytotoxicity against mouse L5178 cells expressing human ABCB1 assessed as combination index at ED75 using 30:1 test compound to doxorubicin ratio after 48 hrs by MTT-based checkerboard microplate method; assay type: functional; procedure, shortened: as §1
[11] = Synergistic cytotoxicity against mouse L5178 cells expressing human ABCB1 assessed as combination index at ED50 using 30:1 test compound to doxorubicin ratio after 48 hrs by MTT-based checkerboard microplate method; assay type: functional; procedure, shortened: as §1
[12] = Synergistic cytotoxicity against mouse L5178 cells assessed as combination index at ED75 using 75:1 test compound to doxorubicin ratio after 48 hrs by MTT-based checkerboard microplate method; assay type: functional; procedure, shortened: as §1
[13] = Synergistic cytotoxicity against mouse L5178 cells expressing human ABCB1 assessed as combination index at ED50 using 15:1 test compound to doxorubicin ratio after 48 hrs by MTT-based checkerboard microplate method; assay type: functional; procedure, shortened: as §1
[14] = Synergistic cytotoxicity against mouse L5178 cells expressing human ABCB1 assessed as combination index at ED75 using 7.5:1 test compound to doxorubicin ratio after 48 hrs by MTT-based checkerboard microplate method; assay type: functional; procedure, shortened: as §1
[15] = Synergistic cytotoxicity against mouse L5178 cells assessed as combination index at ED50 using 37.5:1 test compound to doxorubicin ratio after 48 hrs by MTT-based checkerboard microplate method; assay type: functional; procedure, shortened: as §1
[16] = Synergistic cytotoxicity against mouse L5178 cells assessed as combination index at ED50 using 300:1 test compound to doxorubicin ratio after 48 hrs by MTT-based checkerboard microplate method; assay type: functional; procedure, shortened: as §1
[17] = Synergistic cytotoxicity against mouse L5178 cells assessed as combination index at ED50 using 600:1 test compound to doxorubicin ratio after 48 hrs by MTT-based checkerboard microplate method; assay type: functional; procedure, shortened: as §1
[18] = Synergistic cytotoxicity against mouse L5178 cells assessed as combination index at ED90 using 600:1 test compound to doxorubicin ratio after 48 hrs by MTT-based checkerboard microplate method; assay type: functional; procedure, shortened: as §1
[19] = Synergistic cytotoxicity against mouse L5178 cells expressing human ABCB1 assessed as combination index at ED90 using 30:1 test compound to doxorubicin ratio after 48 hrs by MTT-based checkerboard microplate method; assay type: functional; procedure, shortened: as §1
[20] = Synergistic cytotoxicity against mouse L5178 cells assessed as combination index at ED90 using 300:1 test compound to doxorubicin ratio after 48 hrs by MTT-based checkerboard microplate method; assay type: functional; procedure, shortened: as §1
[21] = Synergistic cytotoxicity against mouse L5178 cells expressing human ABCB1 assessed as combination index at ED50 using 7.5:1 test compound to doxorubicin ratio after 48 hrs by MTT-based checkerboard microplate method; assay type: functional; procedure, shortened: as §1
[22] = Synergistic cytotoxicity against mouse L5178 cells assessed as combination index at ED90 using 37.5:1 test compound to doxorubicin ratio after 48 hrs by MTT-based checkerboard microplate method; assay type: functional; procedure, shortened: as §1
[23] = Synergistic cytotoxicity against mouse L5178 cells assessed as combination index at ED75 using 150:1 test compound to doxorubicin ratio after 48 hrs by MTT-based checkerboard microplate method; assay type: functional; procedure, shortened: as §1
[24] = Cytotoxicity against mouse L5178 cells after 48 hrs by MTT assay; assay type: functional, cell-based; conditions: L5178, 48 h
Procedure, shortened: (§4)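 Parental mouse lymphoma L5178 and the MDR line made by pHa MDR1/A retrovirus transfection, selected with 60 µg/L colchicine. Grown in McCoy's 5A with horse serum at 37°C, 5% CO2. 5 x 10^4 cells/well, serial compound dilutions, 48 h. MTT added to 0.5 mg/mL final for 4 h, then 10% SDS in 0.01 M HCl overnight, OD read at 540 and 630 nm. IC50 taken as median cytotoxic activity (Dm) from control lanes of checkerboard plates, n=2.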

[25] = Synergistic cytotoxicity against mouse L5178 cells assessed as combination index at ED90 using 75:1 test compound to doxorubicin ratio after 48 hrs by MTT-based checkerboard microplate method; assay type: functional; procedure, shortened: as §1
[26] = Cytotoxicity against mouse L5178 cells expressing human ABCB1 after 48 hrs by MTT assay; assay type: functional, cell-based; conditions: L5178, 48 h; procedure, shortened: as §4
[27] = Synergistic cytotoxicity against mouse L5178 cells assessed as combination index at ED90 using 150:1 test compound to doxorubicin ratio after 48 hrs by MTT-based checkerboard microplate method; assay type: functional; procedure, shortened: as §1
[28] = Synergistic cytotoxicity against mouse L5178 cells expressing human ABCB1 assessed as combination index at ED75 using 60:1 test compound to doxorubicin ratio after 48 hrs by MTT-based checkerboard microplate method; assay type: functional; procedure, shortened: as §1
MCF7 = experiment: Antiproliferative activity against human MCF7 cells after 72 hrs by MTT assay; assay type: functional, cell-based; conditions: MCF7, 72 h; procedure, shortened: as §2
[29] = Synergistic cytotoxicity against mouse L5178 cells assessed as combination index at ED75 using 600:1 test compound to doxorubicin ratio after 48 hrs by MTT-based checkerboard microplate method; assay type: functional; procedure, shortened: as §1
[30] = Synergistic cytotoxicity against mouse L5178 cells expressing human ABCB1 assessed as combination index at ED75 using 15:1 test compound to doxorubicin ratio after 48 hrs by MTT-based checkerboard microplate method; assay type: functional; procedure, shortened: as §1
MDA-MB-231 = experiment: Antiproliferative activity against human MDA-MB-231 cells after 72 hrs by MTT assay; assay type: functional, cell-based; conditions: MDA-MB-231, 72 h; procedure, shortened: as §2
ABCB1 (P-glycoprotein) [31] = target: T1, ABCB1 (P-glycoprotein); experiment: Inhibition of human ABCB1 expressed in mouse L5178 cells assessed as increase in rhodamine-123 accumulation at 20 uM after 10 mins by flow cytometric analysis relative to control; assay type: cell-based; conditions: mouse L5178 cells expressing human ABCB1, probe rhodamine-123; procedure, shortened: as §3

Row | SMILES | CI [1] | CI [2] | CI [3] | CI [4] | IC50 (HeLa) | inhibition at 10 min, 2 µM (ABCB1 (P-glycoprotein) [5]) | CI [6] | CI [7] | CI [8] | IC50 (SiHa) | CI [9] | CI [10] | CI [11] | CI [12] | CI [13] | CI [14] | CI [15] | CI [16] | CI [17] | CI [18] | further results
1 | CO/N=C1\C=C2[C@H](CC[C@]3(C)[C@@H]([C@@]4(C)OC(C)(C)O[C@@H]4CCC(C)(C)O)CC[C@@]23O)[C@@]2(C)C[C@@H]3OC(C)(C)O[C@@H]3C[C@@H]12 | 0.8 | 0.99 | 0.16 | 1.14 | > 30 µM | 2.25% | 0.52 | 0.16 | 0.29 | > 30 µM | 1.06 | 0.21 | 0.19 | 1.06 | 0.17 | 0.17 | 1.19 | 0.82 | 0.93 | 0.91 | CI [19]: 0.24; CI [20]: 0.83; CI [21]: 0.19; CI [22]: 1.13; CI [23]: 0.79; IC50 [24]: 40.9 µM; CI [25]: 1.19; IC50 [26]: 55.1 µM; CI [27]: 0.62; CI [28]: 0.39; IC50 (MCF7): > 30 µM; CI [29]: 0.9; CI [30]: 0.16; IC50 (MDA-MB-231): > 30 µM; inhibition at 10 min, 20 µM (ABCB1 (P-glycoprotein) [31]): 25.1%
2 | CCO/N=C1\C=C2[C@H](CC[C@]3(C)[C@@H]([C@@]4(C)OC(C)(C)O[C@@H]4CCC(C)(C)O)CC[C@@]23O)[C@@]2(C)C[C@@H]3OC(C)(C)O[C@@H]3C[C@@H]12 | 1.08 | 0.59 | 0.15 | 0.58 | > 30 µM | 17.5% | 0.41 | 0.12 | 0.31 | > 30 µM | 0.17 | 0.23 | 0.2 | 0.7 | 0.57 | 0.14 | 0.55 | 1.09 | 1.02 | 0.89 | CI [19]: 0.26; CI [20]: 1.06; CI [21]: 0.18; CI [22]: 0.6; CI [23]: 0.8; IC50 [24]: 35 µM; CI [25]: 0.84; IC50 [26]: 47 µM; CI [27]: 1.1; CI [28]: 0.35; IC50 (MCF7): 22.6 µM; CI [29]: 0.95; CI [30]: 0.16; IC50 (MDA-MB-231): > 30 µM; inhibition at 10 min, 20 µM (ABCB1 (P-glycoprotein) [31]): 78.8%
3 | CC(C)(O)CC[C@H]1OC(C)(C)O[C@]1(C)[C@H]1CC[C@@]2(O)C3=C/C(=N\OC(C)(C)C)[C@@H]4C[C@H]5OC(C)(C)O[C@H]5C[C@]4(C)[C@H]3CC[C@]12C | 0.98 | 0.56 | 0.25 | 0.63 | 8.43 µM | 38.8% | 0.53 | 0.17 | 0.38 | 16.1 µM | 0.24 | 0.29 | 0.27 | 0.67 | 0.66 | 0.2 | 0.58 | 0.91 | 1 | 1.7 | CI [19]: 0.36; CI [20]: 1.06; CI [21]: 0.3; CI [22]: 0.7; CI [23]: 0.91; IC50 [24]: 28.1 µM; CI [25]: 0.8; IC50 [26]: 29.1 µM; CI [27]: 1.26; CI [28]: 0.44; IC50 (MCF7): 11.1 µM; CI [29]: 1.3; CI [30]: 0.23; IC50 (MDA-MB-231): 12.4 µM; inhibition at 10 min, 20 µM (ABCB1 (P-glycoprotein) [31]): 112%
